Measurements: ChEMBL document CHEMBL2203053, “DNA binding acridine-thiazolidinone agents affecting intracellular glutathione” (Bioorg Med Chem, 2012)
Values belong to the molecule of their own block, whether it stands above or below them. Activity calls are given as the source filed them. The calls are words filed in the database; no cut-off is given here.

Tests used:
Nucleic Acid [1] = test: Binding affinity to calf thymus DNA assessed as binding constant by spectrofluorimetry based McGhee von Hippel method; format: nucleic-acid assay; conditions: Bos taurus
In short: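 Fluorescence titration used compound at 26.7 µM in 0.01 M Tris buffer (pH 7.4, 24 °C). ctDNA was added stepwise from 0 to 32 µM bp at 2 µM intervals until spectra stopped changing. Excitation was 384 nm and emission was read at 410–470 nm. Binding constant K was derived by the McGhee–von Hippel method from Scatchard plot data.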

Nucleic Acid [2] = test: Binding affinity to calf thymus DNA assessed as hypochromicity at 25 uM by UV-visible spectrophotometry; format: nucleic-acid assay; conditions: Bos taurus
In short: (§1)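 Absorption spectra were taken in 0.01 M Tris buffer, pH 7.4. Compounds were diluted from DMSO stock to a final 25 µM. Sonicated calf thymus DNA in TE buffer was added at 0–30 µM bp, with concentration set by A260. Shift of λmax (free vs bound) and % hypochromicity were recorded.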

A2780 [3] = test: Cytotoxicity against human A2780 cells after 48 hrs by MTT assay; format: functional, cell-based; conditions: A2780, 48 h
In short: (§2)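 HL-60, L1210 and A2780 cells were grown in RPMI 1640 with 10% FBS, penicillin and streptomycin at 37 °C, 5% CO₂; HL-60 and A2780 medium also had 2 mM glutamine. Cells were exposed to 0–30 µM for 48 or 72 h. Viability was read by MTT microculture tetrazolium assay and IC50 was determined.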

HL-60 [4] = test: Cytotoxicity against human HL60 cells after 48 hrs using trypan blue exclusion staining by DCC method; format: functional, cell-based; conditions: HL-60, 48 h
In short: (§3)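 For trypan blue dye-exclusion direct cell counting, HL-60 cells were seeded at 1 × 10⁵ cells/mL. Compound at 0–10 µM, or 1% DMSO control, was added after 24 h. Viable counts were taken after 24, 48 and 72 h. IC50 (50% inhibition of viability) came from growth curves, as mean ± S.D., n = 3.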

HL-60 [5] = test: Drug uptake in human HL60 cells at 5 uM after 4 hrs by Hoechst staining based fluorescence microscopy; format: ADME, cell-based; conditions: hl-60, 4 h
In short: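 HL-60 cells were exposed to 5 µM for 4 h at 37 °C, 5% CO₂, then washed in PBS. Intrinsic blue fluorescence was viewed by optical and fluorescence microscopy. Untreated control cells were stained with Hoechst 33342 (10 µM, 10 min).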

HL-60 [6] = test: Cytotoxicity against human HL60 cells after 72 hrs using trypan blue exclusion staining by DCC method; format: functional, cell-based; conditions: HL-60, 72 h; in short: as §3
HL-60 [7] = test: Induction of necrosis in human HL60 cells assessed as cell shrinking at 5 uM after 24 hrs by propidium iodide staining based fluorescence microscopy; format: functional
HL-60 [8] = test: Cytotoxicity against human HL60 cells after 72 hrs by MTT assay; format: functional, cell-based; conditions: HL-60, 72 h; in short: as §2
Nucleic Acid [9] = test: Ratio of proflavine K to compound K for calf thymus DNA by spectrofluorimetry based McGhee von Hippel method; format: nucleic-acid assay; conditions: Bos taurus
HL-60 [10] = test: Cytotoxicity against human HL60 cells after 48 hrs by MTT assay; format: functional, cell-based; conditions: HL-60, 48 h; in short: as §2
HL-60 [11] = test: Cytotoxicity against BSO pretreated human HL60 cells assessed as cell viability at 3 uM treated 6 hrs after BSO addition measured after 48 hrs by trypan blue exclusion assay; format: functional, cell-based
In short: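 HL-60 cells were pretreated 6 h with L-buthionine-sulfoximine (10 µM), then exposed to 1.5, 3.0 or 1.0 µM compound for 48 h. Viable cells were counted by trypan blue staining and expressed as percentage of all cells.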

HL-60 [12] = test: Decrease in intracellular glutathione level in human HL60 cells at 2 uM after 24 hrs by spectrophotometric analysis; format: functional, cell-based
HL-60 [13] = test: Decrease in intracellular glutathione level in human HL60 cells at 2 uM after 2 hrs by spectrophotometric analysis; format: functional, cell-based
A2780 [14] = test: Cytotoxicity against human A2780 cells after 72 hrs by MTT assay; format: functional, cell-based; conditions: A2780, 72 h; in short: as §2
L1210 [15] = test: Cytotoxicity against mouse L1210 cells after 48 hrs by MTT assay; format: functional, cell-based; conditions: L1210, 48 h; in short: as §2
Nucleic Acid [16] = test: Ratio of acridine orange K to compound K for calf thymus DNA by spectrofluorimetry based McGhee von Hippel method; format: nucleic-acid assay; conditions: Bos taurus
A2780 [17] = test: Drug uptake in human A2780 cells at 5 uM after 4 hrs by Hoechst staining based fluorescence microscopy; format: ADME, cell-based; conditions: a2780, 4 h
Nucleic Acid [18] = test: Ratio of daunomycin K to compound K for calf thymus DNA by spectrofluorimetry based McGhee von Hippel method; format: nucleic-acid assay; conditions: Bos taurus
L1210 [19] = test: Cytotoxicity against mouse L1210 cells after 72 hrs by MTT assay; format: functional, cell-based; conditions: L1210, 72 h; in short: as §2
Nucleic Acid [20] = test: Binding affinity to calf thymus DNA assessed as bathochromic shift at 25 uM by UV-visible spectrophotometry; format: nucleic-acid assay; conditions: Bos taurus; in short: as §1
Nucleic Acid [21] = test: Binding affinity to calf thymus DNA assessed as melting temperature at 5 uM at pH 7.1 by thermal denaturation assay; format: nucleic-acid assay; conditions: Bos taurus

K (Nucleic Acid [1]): 7.09 ×10⁵ /M
SMILES: COc1cccc2c1C(=O)c1c(O)c3c(c(O)c1C2=O)C[C@@](O)(C(C)=O)C[C@@H]3O[C@H]1C[C@H](N)[C@H](O)[C@H](C)O1

Activity (Nucleic Acid [2]): 31.2%
K (Nucleic Acid [1]): 1.37 ×10⁶ /M
Drug uptake (HL-60 [5]): Active
Ratio (Nucleic Acid [9]): 10
Ratio (Nucleic Acid [16]): 10
Drug uptake (A2780 [17]): Active
Ratio (Nucleic Acid [18]): 10
Activity (Nucleic Acid [20]): Active
Tm (Nucleic Acid [21]): 74 °C
SMILES: COC(=O)/C=C1\S/C(=N\c2c3ccccc3nc3ccccc23)N(C(C)(C)C)C1=O
IC50 (A2780 [3]): > 30 µM
IC50 (HL-60 [4]): 3.5 µM
IC50 (HL-60 [6]): 2.8 µM
Activity (HL-60 [7]): Active
IC50 (HL-60 [8]): 3.7 µM
IC50 (HL-60 [10]): 5.4 µM
Activity (HL-60 [11]): Active
Activity (HL-60 [12]): inactive
Activity (HL-60 [13]): Active
IC50 (A2780 [14]): 23.7 µM
IC50 (L1210 [15]): 17.9 µM
IC50 (L1210 [19]): 20.9 µM
